Laboratory results as given in paper PMC2193291 (The Journal of Experimental Medicine, 2000).
Read-outs that look alike come from different tables or passages of the source. Values belong to the molecule of their own block, whether it stands above or below them.

Key:
[1] = target: cRaf (Homo sapiens, UniProt P04049); assay type: cell-based
Procedure, shortened: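 COS-7 cells transfected with Flag-cRaf by calcium phosphate, kept 2 d in serum-free phenol-red-free DME, then given retinoids and/or scavengers (100 mM sodium azide, 1 mM N-acetylcysteine). UVB-irradiated at 400 μw/cm2 and incubated at 37°C for set times. Flag-Raf pulled down with anti-Flag M2 and washed in 0.5 M NaCl. Kinase reaction: 200 ng His-MEK(K97M), 60 μM ATP plus [γ-32P]ATP, 20 min, 30°C.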

[2] = tested on: MAPK (phospho-ERK); assay: Peroxide activation of endogenous MAPK in Jurkat cells, phospho-ERK Western blot; assay type: cell-based; conditions: 100 μM H2O2, different concentrations of retinol
Procedure, shortened: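 Jurkat cells grown serum-free and retinol-free, then given varying retinol concentrations. Activated 15 min later for 10 min with 100 μM H2O2. Endogenous MAPK activity read as phospho-ERK on Western blots.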

[3] = target: Human cRaf-1 C1 ZiF domain (Homo sapiens, UniProt P04049); assay: Retinoid binding by quenching of intrinsic protein
[4] = target: PKCα (Mus musculus, UniProt P20444); assay: PKCα immunoprecipitation/kinase assay of H2O2-activated 3T3 cells; assay type: cell-based
Procedure, shortened: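 3T3 cells retinol-depleted, some repleted 12 h with 2 μM retinol, then activated 10 min with graded H2O2 doses without staurosporine. Detergent lysates immunoprecipitated with PKCα antibody. Kinase activity measured in washed immunoprecipitates with H1 histone as substrate. Normalized data from six independent H2O2 titrations.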

[5] = target: T1, Human PKCμ C1A ZiF domain (Homo sapiens, UniProt Q15139); assay: Retinol binding by trp fluorescence quench, Gst fusion protein
T1 sequence (Q15139 146-196 limits assumed): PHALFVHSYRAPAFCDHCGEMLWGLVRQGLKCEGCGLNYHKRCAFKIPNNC
Procedure, shortened: (§1)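 Gst-ZiF fusions expressed in E. coli BL21/DE3 and purified on glutathione-agarose to >90%. Constructs: Drosophila C1A aa 40–101; C1B aa 105–261 plus trp 262; Vav aa 464–518 plus trp 519. Protein at 250 nM in helium-degassed PBS, titrated stepwise with all-trans retinol from a methanol stock. Trp emission 330 nm (excitation 280 nm), corrected for inner filtering. Kd from nonlinear fit over at least four independent measurements.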

[6] = target: Human PKCδ C1A ZiF domain (Homo sapiens, UniProt Q05655); assay: as above
Procedure, shortened: as §1

[7] = target: T2, S. cerevisiae PKC C1B ZiF domain (Saccharomyces cerevisiae, UniProt P24583); assay: as above
T2 sequence (P24583 481-531 limits assumed): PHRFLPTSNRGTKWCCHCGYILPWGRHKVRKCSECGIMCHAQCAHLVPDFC
Procedure, shortened: as §1

[8] = target: Human PKCδ C1B ZiF domain (Homo sapiens, UniProt Q05655); assay: Retinol binding by trp fluorescence quench, Gst fusion protein
[9] = target: Drosophila PKC C1A ZiF domain (Drosophila melanogaster, UniProt P05130); assay: Retinol binding by trp fluorescence quench, Gst fusion protein
Procedure, shortened: as §1

[10] = target: Gst-Raf ZiF (human cRaf-1 ZiF domain) (Homo sapiens, UniProt P04049); assay: Retinol binding by fluorescence resonance energy transfer
[11] = target: Human PKCα C1A ZiF domain (Homo sapiens, UniProt P17252); assay: Retinol binding by trp fluorescence quench, Gst fusion protein
Procedure, shortened: as §1

[12] = tested on: cRaf/MAPK (ERK1 and 2 phosphorylation); assay: Oxidative; assay type: cell-based; conditions: 3T3 cells, 2 μM retinol
[13] = target: Drosophila PKC C1B ZiF domain (Drosophila melanogaster, UniProt P05130); assay: Retinol binding by trp fluorescence quench, Gst fusion protein
Procedure, shortened: as §1

[14] = target: Human PKCα C1B ZiF domain (Homo sapiens, UniProt P17252); assay: as above
Procedure, shortened: as §1

[15] = target: T3, S. cerevisiae PKC C1A ZiF domain (Saccharomyces cerevisiae, UniProt P24583); assay: Retinol binding by trp fluorescence quench, Gst fusion protein
T3 sequence (P24583 414-461 limits assumed): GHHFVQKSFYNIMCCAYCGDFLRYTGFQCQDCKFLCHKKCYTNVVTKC

[16] = target: T4, Human Vav C1 ZiF domain (Homo sapiens, UniProt P15498); assay: Retinol binding by trp fluorescence quench, Gst fusion protein
T4 sequence (P15498 with tags, fused parts or gaps): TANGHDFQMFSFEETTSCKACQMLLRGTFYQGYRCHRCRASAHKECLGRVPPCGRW
Procedure, shortened: as §1

[17] = target: T5, Human PKCμ C1B ZiF domain (Homo sapiens, UniProt Q15139); assay: as above
T5 sequence (Q15139 270-320 limits assumed): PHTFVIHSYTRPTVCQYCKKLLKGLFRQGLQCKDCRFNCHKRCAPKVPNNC
Procedure, shortened: as §1

[18] = target: T6, Human PKCζ C1 ZiF domain (Homo sapiens, UniProt Q05513); assay: Retinol binding by trp fluorescence quench, Gst fusion protein
T6 sequence (Q05513 130-180 limits assumed): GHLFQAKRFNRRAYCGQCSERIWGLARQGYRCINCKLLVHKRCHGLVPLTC

cRaf, sequence (P04049 whole entry): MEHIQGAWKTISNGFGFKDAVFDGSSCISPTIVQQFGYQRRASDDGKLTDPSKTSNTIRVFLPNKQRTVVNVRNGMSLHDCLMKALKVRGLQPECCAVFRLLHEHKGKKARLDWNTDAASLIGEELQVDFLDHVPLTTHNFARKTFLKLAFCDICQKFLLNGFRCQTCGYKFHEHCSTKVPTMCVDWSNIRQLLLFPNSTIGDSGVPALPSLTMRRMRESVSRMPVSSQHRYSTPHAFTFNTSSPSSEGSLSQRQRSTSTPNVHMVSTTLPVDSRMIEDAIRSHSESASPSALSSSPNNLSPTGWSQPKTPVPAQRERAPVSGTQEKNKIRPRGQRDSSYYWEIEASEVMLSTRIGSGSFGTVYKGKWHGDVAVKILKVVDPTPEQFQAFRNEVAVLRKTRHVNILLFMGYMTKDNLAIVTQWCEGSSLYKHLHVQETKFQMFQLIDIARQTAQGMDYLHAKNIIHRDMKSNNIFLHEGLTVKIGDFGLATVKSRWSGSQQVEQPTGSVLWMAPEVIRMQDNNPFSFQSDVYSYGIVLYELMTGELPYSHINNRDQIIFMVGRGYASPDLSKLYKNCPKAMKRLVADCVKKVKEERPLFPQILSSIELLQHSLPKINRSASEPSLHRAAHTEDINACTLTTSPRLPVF
Human PKCδ C1B ZiF domain, sequence (Q05655 231-280): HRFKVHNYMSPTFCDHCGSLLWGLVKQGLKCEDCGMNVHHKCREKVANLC
Human PKCδ C1A ZiF domain, sequence (Q05655 159-209): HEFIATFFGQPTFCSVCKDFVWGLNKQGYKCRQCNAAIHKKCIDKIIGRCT

Compound: [2H]O[2H] [deuterated water]
- Effect on UVB-induced Raf activity ([1]; addition of deuterated water): distinct, though moderate, enhancement

- Kd ([3]; Binding constant, cRaf-1 amino acids 136–195, trp fluorescence quench, ± SE): 22 ± 3.5 nM
- Activation of PKC by phorbol ester ([4]; 150 nM phorbol ester): not significantly enhanced
- Increase of PKCα kinase activity at maximum stimulation over unstimulated cells ([4]; 3T3 cells, 200 μM H2O2, in the presence of 2 μM retinol, 6 experiments): 20 fold
- Optimum dose for enhancement of PKCα activation ([4]; data not shown): 1 µM
- Overall retinol enhancement effect on PKCα kinase activity ([4]; presence vs absence of retinol, 200 μM H2O2): 3 fold
- Intrinsic PKC activation by retinol alone ([4]; without H2O2): no intrinsic PKC activation
- Kd [5]: 18.1 ± 8 nM
- Augmentation of UVB-induced Raf kinase activity ([1]; COS cells replenished with 2 μM retinol, UVB): 2.2 ± 0.4 fold
- Kd [6]: 95.2 ± 1.3 nM
- Kd [7]: > 500 nM
- Kd [8]: 67.3 ± 1.3 nM
- Kd [9]: 18.5 ± 3.7 nM
- Kd [10]: 25.8 nM
- FRET signal ([10]; truncated Gst-Raf Zif136–186 lacking trp 187): did not elicit a FRET signal
- Kd [11]: 20.7 ± 4 nM
- Kd [13]: > 500 nM
- Kd [14]: > 500 nM
- Kd [15]: 17.9 ± 5.1 nM
- Kd [16]: > 500 nM
- Kd [17]: 17.3 ± 4 nM
- Kd [18]: 34.1 ± 6.7 nM
Compound: CC1=C(/C=C/C(C)=C/C=C/C(C)=C/CO)C(C)(C)CCC1 [retinol, all-trans retinol]
- Enhancement of MAPK activation by peroxide [2]: dose-dependent enhancement
- MAPK activity in retinol-repleted compared with retinol-deficient cultures ([12]; 300 μM H2O2, peak at 10–15 min, phosphorylated p42): two- to threefold higher
- MAPK activation by 5% FBS, retinol-sufficient vs retinol-deficient cultures ([12]; 5% FBS): no differences

- Binding to native Gst-Raf4–256 (fluorescence quenching) ([3]; 1-μM protein solution, native protein): saturable binding
Compound: CC(C=CC=C(C)C(O)CO)=CC=C1C(C)=CCCC1(C)C (stereo not shown) [14HRR, 14-hydroxy-retro-retinol]

- Effect on UVB-induced Raf activation ([1]; N-acetylcysteine 1 mM): abolished the Raf activation
Compound: CC(=O)N[C@@H](CS)C(=O)O [N-acetylcysteine]

Compound: [N-]=[N+]=[N-].[Na+] [sodium azide]
- Effect on UVB-induced Raf activation ([1]; sodium azide 100 mM): abolished the Raf activation
